Assay outcomes deposited in PubChem BioAssay by Sanford-Burnham Center for Chemical Genomics.
697 NFkB inh: lowers PMA/ionomycin-induced NF-kB signal in 697 B cells; 697 B-cell NF-kB luciferase reporter, 16 h; inhibition, % at 4 µM; 0.33% of 330,000 active; in the data active = inhibition above about 35%
Jurkat NFkB inh: lowers PMA/ionomycin-induced NF-kB signal in Jurkat cells | PMA/ionomycin-induced NF-kB luciferase reporter, luminescence | 0.53% of 330,000 active | AID 435003 | inhibition, % at 4 µM; in the data active = inhibition above about 50%
UPR XBP1 act: adaptive UPR (XBP1) activation; AID 463104; activation, % at 20 µM; 0.33% of 330,000 active; CHO-XBP1 luciferase reporter, IRE1-XBP1 UPR activation, luminescence; percent of tunicamycin response, DMSO as zero;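 active = versus positive control, 20 µM dose yields 30% or more activation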;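 also: 100% = tunicamycin at 10 µg/mL and 0% = DMSO only wells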
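Material: CHO cell line with stable XBP1 luciferase reporter; buffer or medium: F12 medium containing 10% fetal bovine serum; compound: single point, 20 µM final compound, 1% DMSO; incubation: 6 h treatment, 37 °C; measured by: glow luminescence from Steady-Glo reagent; evaluation: activation, % of tunicamycin; control set: tunicamycin high, DMSO low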
CRFR2-BP antag: CRF-BP/CRF-R2 complex antagonism | AID 588475 | inhibition, % at 11.8 µM | HEK293 CRF-R2/CRF-BP, CRF-induced calcium fluorescence | 0.59% of 350,000 active;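 active = inhibition of the ligand-induced calcium signal above about 50% at the single tested concentration, limit read from the data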
CHOP UPR activ: apoptotic UPR (CHOP) activation; CHO-CHOP luciferase reporter, luminescence; percent of tunicamycin response over DMSO baseline; activation, % at 10 µM; 0.34% of 330,000 active; AID 449763;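 active = at 10 µM dose, activation of 40% or more, normalized to positive control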;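 also: 100% = tunicamycin at 10 µg/mL and 0% = DMSO alone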
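measured by = luciferase luminescence | assay system = CHO-CHOP cells, stable luciferase reporter of PERK-eIF2a-CHOP signalling | amount = 500 reporter cells seeded per well | timing = 6 h compound exposure at 37 °C after overnight seeding | controls = positive tunicamycin 10 µg/mL, negative DMSO alone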
CHOP UPR conf: confirmation of apoptotic unfolded protein response (CHOP) activators; shares compounds with CHOP UPR activ; CHO-CHOP cells, CHOP-luciferase reporter luminescence; percent of tunicamycin response, DMSO as zero; activation, % at 10 µM; 64% of 1,000 active; AID 463112; in the data active = activation above about 33%;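 also: 0% = DMSO wells and 100% = tunicamycin 10 µg/mL wells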
Active calls of the source: *; . = not tested or not shown. Hits are enriched below; roughly 1.8% of the tested compounds scored in any of these assays.

SMILES | 697 NFkB inh | Jurkat NFkB inh | UPR XBP1 act | CRFR2-BP antag | CHOP UPR activ | CHOP UPR conf
CC(C)=CCc1c(O)ccc2c1OC(c1ccc(O)c(O)c1)CC2=O (centres undefined) | -15.9 | 18.1 | 15.2 | -3.3 | 68.7* | 27.1
N=C1/C(=C/c2cccn2-c2ccc([N+](=O)[O-])cc2)C(=O)N=C2SC=CN12 | 29.2 | 14.3 | 8.0 | 1.5 | 53.9* | 13.8
CCOc1ncccc1C(=O)OCc1cc(=O)oc2c(C)c(C)ccc12 | . | . | . | 13.3 | . | .
N#CC1(C#N)COC23CCCCC2C1(C#N)C(=N)O3 (centres undefined) | -24.2 | 1.4 | -4.1 | 12.2 | 64.7* | 54.7*
COc1cccc(/C=C/c2ccc3cccc(O)c3n2)c1 | -238.6 | -112.0 | -1.8 | 6.6 | 15.6 | .
CCCCn1c(/C=N/Nc2nc3ccccc3[nH]2)nc2ccccc21 | -59.0 | -41.2 | 27.6 | -8.2 | 113.2* | 293.7*
COC(=O)c1cc(=O)n(CCc2ccccc2F)c(=Nc2ccc(F)c(Cl)c2)s1 | 4.5 | 13.8 | 7.3 | -19.9 | 30.2 | .
Cc1cc(C)nc(Sc2ncnc(N)c2[N+](=O)[O-])n1 | -12.6 | 9.1 | -7.6 | 10.2 | 94.6* | 9.0
O=C(c1ccc(Br)cc1)C(CN1CCOCC1)c1ccccc1 (centres undefined) | -88.8 | 33.4 | 0.2 | -7.4 | 105.1* | 137.3*
O=C(Nc1nc(-c2ccccn2)cs1)c1cc(Cl)ccc1[N+](=O)[O-] | 4.9 | 35.2 | -1.1 | -4.3 | 65.7* | 166.7*
C[C@H](CO)N1C[C@H](C)[C@H](CN(C)C(=O)c2ccccc2)OCc2cnnn2CCCC1=O | . | . | . | 0.4 | . | .
O=S(=O)(c1ccc2nc(N3CCN(c4ccc(F)cc4)CC3)ccc2c1)N1CCCCC1 | -7.3 | 17.4 | 7.1 | -8.1 | 4.9 | .
CC(C)(C)c1cnnn1-c1ccc(C=O)cc1 | 2.2 | -3.3 | 0.7 | -17.7 | 1.8 | .
COCCN(C(=O)COC(=O)CCc1ccccc1)c1c(N)n(Cc2ccccc2)c(=O)[nH]c1=O | -9.2 | -18.1 | -1.9 | 7.2 | -1.6 | .
Cc1ccc(S(=O)(=O)Nc2cccc3c2O[C@H](CN(C)Cc2ccccc2)[C@@H](C)CN([C@H](C)CO)C3=O)cc1 | -4.1 | -2.9 | -2.2 | 3.9 | 0.8 | .
O=C(NC(=S)Nc1cc([N+](=O)[O-])ccc1O)c1ccc2c(c1)OCO2 | -246.5 | -103.1 | -3.3 | 30.0 | 0.6 | .
O=C(O)c1cccc2cc(-c3ccccc3)oc(=O)c12 | 1.9 | 9.6 | -3.6 | 22.6 | 0.7 | .
CC(NC(=O)c1ccc([N+](=O)[O-])o1)C12CC3CC(CC(C3)C1)C2 (centres undefined) | -3.9 | 2.7 | -4.9 | 2.5 | 84.7* | 14.8
CC(NC(=O)C12CC3CC(CC(C3)C1)C2)C(=O)NN=Cc1ccc([N+](=O)[O-])o1 (centres undefined) | 11.4 | 12.1 | 4.8 | -8.0 | 197.3* | 0.0
COc1ccc(-c2cc(C(F)(F)F)nc(S(C)(=O)=O)n2)cc1 | -17.0 | -5.0 | 2.3 | 5.6 | 43.1* | 8.8
COc1ccc(C2OC34CCCCC3C(C#N)(C#N)C2(C#N)C(=N)O4)cc1 (centres undefined) | 17.6 | 11.3 | -7.1 | -6.2 | 53.8* | 35.0*
CC(=O)N1c2ccc(S(=O)(=O)N3CCC(C(=O)Nc4ccccn4)CC3)cc2CC1C (centres undefined) | 2.8 | 4.6 | -3.0 | 2.8 | 1.6 | .
N#CC12COC3(CCCCC3C1(C#N)C#N)OC2=N (centres undefined) | 7.4 | 4.6 | -2.5 | -7.9 | 46.2* | 43.2*
COc1ccc(CNC[C@@H](CCCCN(C)Cc2ccc(OC)cc2)N2C[C@H](c3ccccc3)N(CCc3ccc(Cl)c(Cl)c3)C(=O)C2=O)cc1 | 13.9 | 2.0 | 12.8 | -11.9 | 133.7* | 146.6*
C=CCN(C(=O)Nc1ccc(OC)cc1)c1nnc(-c2ccncc2)s1 | -15.5 | -3.3 | -3.0 | -32.4 | 1.0 | .
SMILES | 697 NFkB inh | Jurkat NFkB inh | UPR XBP1 act | CRFR2-BP antag | CHOP UPR activ | CHOP UPR conf
COCCN1CSC(=S)N(Cc2ccco2)C1 | -2.5 | -6.7 | 4.0 | -1.7 | 90.8* | 53.0*
COc1ccc(O)c(/C=N/Nc2nc(Nc3ccccc3)nc(-n3nc(C)cc3C)n2)c1 | 28.2 | 19.8 | -0.3 | 3.7 | 101.7* | 111.6*
O=C(CN1CCN(S(=O)(=O)c2ccc(Br)cc2)CC1)c1ccc(O)c(O)c1 | -16.1 | 8.3 | 29.6 | 5.7 | 61.3* | 7.0
COc1ccc(C(=O)NC(=S)N2CCN(c3ccccc3OC)CC2)cc1OC | -19.9 | 0.0 | 5.7 | -8.5 | 3.5 | .
COc1ccc(/C=C/c2ccc3cccc(O)c3n2)c(OC)c1OC | -206.8 | 7.9 | 11.4 | 5.8 | 135.3* | 31.1
Cc1cc(C(=O)c2ccc(C(C)(C)C)cc2)c(NC(=O)CCl)s1 | 0.8 | -2.5 | 5.9 | -63.5 | 50.3* | 93.7*
N#C/C(=C/c1ccc(N2CCCCCC2)o1)c1ccc(F)cc1 | -34.1 | 24.2 | 0.4 | -4.6 | 98.4* | 21.9
Oc1ccc(CN2CCN(Cc3ccccc3)CC2)c2cccnc12 | 1.4 | -4.0 | 27.3 | -2.2 | 71.0* | 94.1*
CC1=NOC(=O)/C1=C\c1ccc(-c2ccc(Cl)cc2Cl)o1 | 14.2 | 10.4 | 2.3 | -31.3 | 105.7* | 110.2*
CC1OC23CCCCC2C(C#N)(C(=N)O3)C1(C#N)C#N (centres undefined) | 7.6 | 7.2 | -1.5 | -6.1 | 0.6 | .
O=C(CC1Sc2ccccc2NC1=O)NNc1cccc(Cl)c1Cl (centres undefined) | . | . | . | -53.7 | . | .
Nc1nnnn1/N=C/C=C/c1ccccc1 | -2.3 | -6.1 | 1.7 | 11.4 | 3.9 | .
CCOc1cc2nc(-c3ccc(OC)c(OC)c3)nc(N3CC(C)OC(C)C3)c2cc1OC (centres undefined) | 2.6 | 11.8 | 7.9 | . | 0.4 | .
CCOC(=O)C(=Cc1ccc(F)cc1)C(=O)OCC | -13.6 | 3.4 | -6.7 | . | 122.1* | 140.4*
CN1CCC(N(C)C(=O)c2ccc(Cl)c(S(=O)(=O)N3CCOCC3)c2)CC1 | -3.8 | -6.3 | 0.5 | 7.9 | 2.1 | .
CCCCCCCC[n+]1cccc(C(=O)N(CC)CC)c1 | 11.4 | -1.8 | -3.8 | 1.4 | -0.8 | .
Cc1ccc2nc(-c3ccc(O)c(O)c3)cn2c1 | -137.8 | -80.0 | 0.6 | -0.1 | 155.4* | 61.0*
CCOC(=O)c1cnc(-n2nc(C)cc2C)nc1NC(C)c1ccccc1 (centres undefined) | -0.7 | 11.8 | 29.6 | -11.3 | 73.1* | 29.1
c1ccc(N2CCN(c3nc(-c4ccccn4)nc4ccccc34)CC2)cc1 | -4.1 | 5.2 | 16.9 | -17.8 | 96.7* | 21.4
Cc1csc2c(=O)n(CCO)c(=O)[nH]c12 | 18.5 | 4.2 | -1.1 | 4.3 | 1.0 | .
CCN(Cc1ccccc1)S(=O)(=O)c1ccc(C(=O)N(CCCN(C)C)c2nc3cc(C)cc(C)c3s2)cc1 | 3.4 | -2.6 | 18.1 | -4.9 | 23.7 | .
COc1ccc(C(=O)c2ccc(OC)cc2OC)cc1 | -50.6 | 39.5 | 0.5 | 8.9 | 0.3 | .
